# Values joined by “and” are separate entries in the source; they are usually repeats but may differ in a detail not shown here. Equal entries are not always repeated.
# Test system: Fibroblast
# Assay: Multiplex assay against human fibroblast
# Assay type: toxicity, cell-based
# How it was run: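 Per cents of healthy-nucleus cells form the tubulin, mitochondrial-mass and membrane-permeability phenotype values. Live cells were stained at seeding with Hoechst33342, BioTracker Green Microtubule Cytoskeleton Dye, MitoTracker Red and Annexin V Alexa Fluor 680. After compound addition they were imaged on a CQ1 microscope at 37°C and 5% CO2, and CellPathfinder machine-learning gating split them into Hoechst high-intensity objects or normal cells, normal cells into healthy, pyknosed or fragmented nuclei, and pyknosed cells into mitotic or apoptotic.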
# [1] = 12 h, 1 µM, compound concentration 1 uM
# [2] = 12 h, 10 µM, compound concentration 10 uM
# [3] = 24 h, 1 µM, compound concentration 1 uM
# [4] = 24 h, 10 µM, compound concentration 10 uM
# [5] = 48 h, 1 µM, compound concentration 1 uM
# [6] = 48 h, 10 µM, compound concentration 10 uM
compound,measurement,setting,value
Cc1sc2c(c1C)C(c1ccc(Cl)cc1)=N[C@@H](CC(=O)NCCCCCCCCNC(=O)COc1cccc3c1C(=O)N(C1CCC(=O)NC1=O)C3=O)c1nnc(C)n1-2 (stereo partly drawn),Population Apoptotic (%),[1],57% and 42%
same,Population Healthy Nuclei (%),[1],72% and 34%
same,Population Hoechst High Intensity Objects (%),[1],3% and 6%
same,Population Mitotic Cells (%),[1],42% and 57%
same,Population Normal (%),[1],96% and 93%
same,Population Pyknosed Nuclei (%),[1],16% and 31%
same,Population Tubulin-Different-Phenotype (%),[1],25% and 66%
same,Total Cell Count,[1],118 and 94
same,Population Apoptotic (%),[2],54% and 44%
same,Population Fragmented Nuclei (%),[2],13% and 27%
same,Population Healthy Nuclei (%),[2],56% and 27%
same,Population Hoechst High Intensity Objects (%),[2],11% and 17%
same,Population Membrane Permeable-Phenotype (%),[2],1% and 7%
same,Population Mitochondria Different-Phenotype (%),[2],19% and 26%
same,Population Mitotic Cells (%),[2],45% and 55%
same,Population Normal (%),[2],88% and 82%
same,Population Pyknosed Nuclei (%),[2],30% and 45%
same,Population Tubulin-Different-Phenotype (%),[2],50% and 69%
same,Total Cell Count,[2],171 and 115
same,Population Apoptotic (%),[3],56% and 65%
same,Population Fragmented Nuclei (%),[3],20% and 41%
same,Population Healthy Nuclei (%),[3],53% and 32%
same,Population Hoechst High Intensity Objects (%),[3],10% and 3%
same,Population Mitotic Cells (%),[3],44% and 35%
same,Population Normal (%),[3],89% and 96%
same,Population Pyknosed Nuclei (%),[3],26% and 25%
same,Population Tubulin-Different-Phenotype (%),[3],25% and 72%
same,Total Cell Count,[3],107 and 80
same,Population Apoptotic (%),[4],67% and 44%
same,Population Fragmented Nuclei (%),[4],20% and 25%
same,Population Healthy Nuclei (%),[4],38% and 32%
same,Population Hoechst High Intensity Objects (%),[4],13% and 12%
same,Population Mitochondria Different-Phenotype (%),[4],9% and 20%
same,Population Mitotic Cells (%),[4],32% and 55%
same,Population Normal (%),[4],86% and 87%
same,Population Pyknosed Nuclei (%),[4],41% and 42%
same,Population Tubulin-Different-Phenotype (%),[4],47% and 68%
same,Total Cell Count,[4],154 and 103
same,Population Apoptotic (%),[5],88% and 93%
same,Population Fragmented Nuclei (%),[5],41% and 42%
same,Population Healthy Nuclei (%),[5],24% and 37%
same,Population Mitochondria Different-Phenotype (%),[5],0% and 20%
same,Population Mitotic Cells (%),[5],12% and 6%
same,Population Normal (%),[5],72% and 91%
same,Population Pyknosed Nuclei (%),[5],33% and 20%
same,Population Tubulin-Different-Phenotype (%),[5],33% and 82%
same,Total Cell Count,[5],102 and 85
same,Population Apoptotic (%),[6],86% and 57%
same,Population Fragmented Nuclei (%),[6],40% and 38%
same,Population Healthy Nuclei (%),[6],20% and 38%
same,Population Hoechst High Intensity Objects (%),[6],38% and 15%
same,Population Membrane Permeable-Phenotype (%),[6],5% and 14%
same,Population Mitochondria Different-Phenotype (%),[6],10% and 14%
same,Population Normal (%),[6],61% and 84%
same,Population Pyknosed Nuclei (%),[6],38% and 23%
same,Population Tubulin-Different-Phenotype (%),[6],55% and 80%
same,Total Cell Count,[6],156 and 108
CN1CCN(c2ccc(Nc3c4ccccc4nc4ccccc34)cc2)CC1.Cl.Cl.O,Population Apoptotic (%),[1],47% and 44%
same,Population Fragmented Nuclei (%),[1],15% and 28%
same,Population Healthy Nuclei (%),[1],69% and 56%
same,Population Hoechst High Intensity Objects (%),[1],1%
same,Population Membrane Permeable-Phenotype (%),[1],0% and 5%
same,Population Mitochondria Different-Phenotype (%),[1],3% and 5%
same,Population Mitotic Cells (%),[1],52% and 56%
same,Population Normal (%),[1],98%
same,Population Pyknosed Nuclei (%),[1],14% and 15%
same,Population Tubulin-Different-Phenotype (%),[1],23% and 34%
same,Total Cell Count,[1],135 and 160
same,Population Apoptotic (%),[2],91% and 66%
same,Population Fragmented Nuclei (%),[2],42% and 65%
same,Population Healthy Nuclei (%),[2],49% and 29%
same,Population Hoechst High Intensity Objects (%),[2],8% and 16%
same,Population Membrane Permeable-Phenotype (%),[2],0% and 4%
same,Population Normal (%),[2],91% and 83%
same,Population Pyknosed Nuclei (%),[2],8% and 4%
same,Population Tubulin-Different-Phenotype (%),[2],90% and 79%
same,Total Cell Count,[2],158 and 177
same,Population Apoptotic (%),[3],70% and 60%
same,Population Fragmented Nuclei (%),[3],21% and 29%
same,Population Healthy Nuclei (%),[3],65% and 57%
same,Population Hoechst High Intensity Objects (%),[3],0%
same,Population Membrane Permeable-Phenotype (%),[3],0% and 3%
same,Population Mitochondria Different-Phenotype (%),[3],2% and 7%
same,Population Mitotic Cells (%),[3],29% and 40%
same,Population Normal (%),[3],99% and 100%
same,Population Pyknosed Nuclei (%),[3],12%
same,Total Cell Count,[3],139 and 155
same,Population Apoptotic (%),[4],77% and 60%
same,Population Fragmented Nuclei (%),[4],47% and 69%
same,Population Healthy Nuclei (%),[4],39% and 27%
same,Population Hoechst High Intensity Objects (%),[4],16% and 21%
same,Population Membrane Permeable-Phenotype (%),[4],1% and 6%
same,Population Mitochondria Different-Phenotype (%),[4],66% and 34%
same,Population Mitotic Cells (%),[4],22% and 40%
same,Population Normal (%),[4],83% and 78%
same,Population Pyknosed Nuclei (%),[4],12% and 3%
same,Population Tubulin-Different-Phenotype (%),[4],94% and 84%
same,Total Cell Count,[4],206 and 205
same,Population Apoptotic (%),[5],66% and 55%
same,Population Fragmented Nuclei (%),[5],23% and 25%
same,Population Healthy Nuclei (%),[5],70% and 68%
same,Population Hoechst High Intensity Objects (%),[5],1%
same,Population Membrane Permeable-Phenotype (%),[5],0% and 1%
same,Population Mitochondria Different-Phenotype (%),[5],4%
same,Population Mitotic Cells (%),[5],33% and 44%
same,Population Normal (%),[5],98%
same,Population Pyknosed Nuclei (%),[5],6% and 5%
same,Population Tubulin-Different-Phenotype (%),[5],26%
same,Total Cell Count,[5],144 and 157
same,Population Fragmented Nuclei (%),[6],71% and 88%
same,Population Healthy Nuclei (%),[6],15% and 11%
same,Population Hoechst High Intensity Objects (%),[6],45% and 38%
same,Population Membrane Permeable-Phenotype (%),[6],15% and 25%
same,Population Mitochondria Different-Phenotype (%),[6],30% and 12%
same,Population Normal (%),[6],54% and 61%
same,Population Pyknosed Nuclei (%),[6],12% and 0%
same,Population Tubulin-Different-Phenotype (%),[6],25% and 56%
same,Total Cell Count,[6],235 and 236

# Source: ChEMBL document CHEMBL5724801, “EUbOPEN Chemogenomics Library - Multiplex” (2024)
